ED50 data for 10 compounds are collected here from ChEMBL document CHEMBL1123298, “Novel 1,3-bis(aryloxy)propanes as leukotriene D4 antagonists” (1986).

This assay concerns Cavia porcellus. Description: In vivo antagonistic activity against leukotriene D4 (LTD4) in guinea pig lung. The format is functional. The settings on record: read-out: ID50 (the source's name). Put shortly:
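Drug in propylene glycol given iv 10 min before LTD4 400 ng/kg iv; controls received solvent. Lung overflow volume read at 5 min; ID50 by inverse prediction, common-slope parallel line assay, 3-fold doses, 2–6 animals/dose.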
`CCCc1c(OCCCOc2cccc(NC(=O)C(=O)OCC)c2)ccc(C(C)=O)c1O`: the ED50 came to 1.09 mg/kg.

As for `CCCc1c(OCCCOc2cccc(NC(=O)C(=O)OCC)c2C#N)ccc(C(C)=O)c1O`, the ED50 was determined as 0.342 mg/kg.

Take `CCCc1c(OCC(O)COc2cccc(NC(=O)C(=O)OCC(C)(C)C)c2C#N)ccc(C(C)=O)c1O` (stereo not given): the ED50 was 0.461 mg/kg.

Take `CCCc1c(OCCCOc2cccc(NC(=O)CCC(=O)OCC)c2C#N)ccc(C(C)=O)c1O`: the ED50 was 1.77 mg/kg.

On to `CCCc1c(OCC(O)COc2cccc(NC(=O)C(=O)OCC)c2C#N)ccc(C(C)=O)c1O` (stereo not given), for which the ED50 was determined as 0.113 mg/kg.

Take `CCCc1c(OCC(O)COc2cccc(NC(=O)C(=O)O)c2C#N)ccc(C(C)=O)c1O` (stereo not given): the ED50 is 1.8 mg/kg.

`CCCc1c(NC(=O)C(=O)OCC)cccc1OCC(O)COc1ccc(C(C)=O)c(O)c1CCC` (stereo not given): the ED50 stood at 2.6 mg/kg.

With `CCCc1c(OCCCOc2cccc(NC(=O)CCC(=O)OCC)c2)ccc(C(C)=O)c1O`, the ED50 was 1.28 mg/kg.

`CCCc1c(OCC(O)COc2cccc(NC(=O)CC(=O)OCC)c2C#N)ccc(C(C)=O)c1O` (stereo not given): the ED50 was 0.64 mg/kg.

Take `CCCc1c(OCC(O)COc2ccc3c(=O)cc(C(=O)[O-])oc3c2CCC)ccc(C(C)=O)c1O.[Na+]` (stereo not given) [FPL-55712 SODIUM SALT]: the ED50 is 0.153 mg/kg.
